From PubChem
UBC9 SUMO inh = blocks human SUMOylation mediated by UBC9 | hit rate 0.36% among 290,000 | AID 2006 | inhibition, % at 35 µM | HTRF SUMOylation assay, SAE1/SAE2 + UBC9, in vitro | P63279; in the data active = inhibition above about 50%, passing the limit was not always enough
p97 inhibitor = inhibitors of human p97 ATPase | P55072 | recombinant p97 ATPase, Kinase-Glo ATP luminescence, 3 h | inhibition, % at 8 µM | hit rate 0.42% among 220,000; in the data active = inhibition above about 15%;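 note: 0% = DMSO vehicle and 100% = wells lacking enzyme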
Target sequence (P55072 whole entry, looked up): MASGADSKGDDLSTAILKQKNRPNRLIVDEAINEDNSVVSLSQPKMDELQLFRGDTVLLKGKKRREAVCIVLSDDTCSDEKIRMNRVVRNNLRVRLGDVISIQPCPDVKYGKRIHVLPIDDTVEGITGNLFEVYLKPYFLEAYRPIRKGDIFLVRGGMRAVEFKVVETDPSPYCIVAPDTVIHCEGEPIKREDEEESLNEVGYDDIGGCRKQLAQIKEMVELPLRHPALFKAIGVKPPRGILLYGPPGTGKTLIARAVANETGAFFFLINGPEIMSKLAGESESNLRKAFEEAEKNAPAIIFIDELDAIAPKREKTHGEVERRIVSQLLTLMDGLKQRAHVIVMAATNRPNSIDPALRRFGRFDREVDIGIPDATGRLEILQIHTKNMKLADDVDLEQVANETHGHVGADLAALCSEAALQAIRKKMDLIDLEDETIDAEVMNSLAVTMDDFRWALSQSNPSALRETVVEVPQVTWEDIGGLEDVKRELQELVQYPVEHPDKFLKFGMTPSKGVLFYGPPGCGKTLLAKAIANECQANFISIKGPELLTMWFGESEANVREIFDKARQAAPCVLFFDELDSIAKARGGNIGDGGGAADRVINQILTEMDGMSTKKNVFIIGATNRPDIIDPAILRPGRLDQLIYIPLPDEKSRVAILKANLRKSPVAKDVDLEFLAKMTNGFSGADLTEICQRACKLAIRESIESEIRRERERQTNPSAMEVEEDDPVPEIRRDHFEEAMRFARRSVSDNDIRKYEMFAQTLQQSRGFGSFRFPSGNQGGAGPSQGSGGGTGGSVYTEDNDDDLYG
Diaph inh CS = counter-screen for diaphorase-based assays: diaphorase inhibitors and chemical oxidizers. hit rate 0.69% among 190,000. inhibition, % at 20 µM. diaphorase resazurin-to-resorufin fluorescence, NADH, 16 min; bacterial (C. kluyveri) enzyme, not human. AID 1217;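 active = primary screen inhibition at 20 µM above a set limit, cut at about 50% in these data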;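 note: plate controls were DMSO with full reaction for no effect and wells lacking NADH for full effect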
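Test system: diaphorase enzyme from Clostridium kluyveri; amount: diaphorase at 0.14 U/mL in enzyme working solution; detection: fluorescence of resorufin formed from resazurin, Ex 544/Em 590 nm; times: reaction incubation of 16 min at room temperature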
G6PDH CS = inhibits Leuconostoc G6PDH, flagging false hits in G6PDH-based assays; Purified L. mesenteroides G6PDH, diaphorase/resazurin coupled fluorescence, 45 min; hit rate 0.12% among 200,000; inhibition, % at 5 µM; in the data active = inhibition above about 50%
HKDC1 inhibitor = HKDC1 (human) hexokinase inhibition; Q2TB90; recombinant HKDC1, G6PDH/diaphorase resazurin coupled fluorescence; inhibition, % at 20 µM; hit rate 0.16% among 340,000;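 active = inhibition above about 35% when tested at 20 µM, limit read from the data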;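 note: plate controls were DMSO wells with enzyme for no effect and DMSO wells lacking enzyme for full effect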
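Assay system: recombinant HKDC1 hexokinase; detection: coupled resazurin fluorescence, excitation 525 nm, emission 613 nm; benchmarks: DMSO-plus-enzyme-mix negative control, buffer-substituted positive control; compound dosing: single 20 µM dose; schedule: 90 min at room temperature in dark; also added: glucose plus 1 mM ATP as hexokinase substrates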
p97 confirm = human p97 ATPase inhibition, confirmation; shares compounds with p97 inhibitor; inhibition, % at 8 µM; hit rate 44% among 760; recombinant p97 ATPase, Kinase-Glo ATP luminescence; AID 1517;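 active = percent inhibition of p97 ATPase above a set limit, the primary screen's mean plus 3 SD, cut at about 15% in these data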;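 note: 0% = DMSO wells and 100% = wells lacking p97 protein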
The depositor's hits bear a star; x = no result shown. Hits are enriched below; roughly 0.95% of the tested compounds scored in any of these assays.

SMILES | UBC9 SUMO inh | p97 inhibitor | Diaph inh CS | G6PDH CS | HKDC1 inhibitor | p97 confirm
Oc1ccc(NC(=S)N=Nc2c(O)[nH]c3ccc(Br)cc23)cc1 | -76 | 21* | 15 | -2 | -12 | 21*
CC(=O)NNC(=O)c1sc(=S)n2c1[nH]c(=O)c1sccc12 | -3 | 9 | 29 | -1 | 2 | x
COC(=O)c1c(-c2ccccc2)csc1N1C(=O)Nc2ccccc2N1O | 30 | 15* | 19 | 3 | 4 | 23*
COc1cc(/C=C2\SC(=O)N(Cc3ccc(F)cc3)C2=O)cc([N+](=O)[O-])c1O | 18 | 2 | 24 | 19 | 14 | x
c1ccc(NC2=Nc3cccc4cccc2c34)cc1 | 14 | 7 | 12 | -3 | -1 | x
N#Cc1c(-c2ccccc2)c(-c2ccccc2)nn(CC(=O)NNC(=O)Nc2ccc(Cl)cc2)c1=O | 2 | 31* | x | x | 3 | 27*
CCCCn1c(NC(C)=O)c(C#N)c2nc3ccccc3nc21 | 102* | 30* | 13 | 43 | 5 | 4
Cc1c(O)ccc2c(O)c(NC(=O)c3ccc4c(c3)CCC(C)(C)O4)c(=O)oc12 | 5 | 29* | x | x | -3 | 0
CNC(=S)N/N=C/c1ccc(-c2cccc(C(=O)O)c2)o1 | 22 | -24 | x | x | -5 | x
Cn1c(SCC(=O)N2CCCc3ccccc32)nnc1-c1c[nH]c2ccccc12 | 8 | 16* | 6 | -22 | -4 | 6
CN(Cc1ccccc1)C(=O)CSc1nc2ccccc2c(=O)n1Cc1ccco1 | 18 | 7 | 33 | -2 | 5 | x
CCn1c(SCC(=O)N2CCCc3ccccc32)nnc1-c1c[nH]c2ccccc12 | 8 | 2 | 13 | 2 | -8 | x
O=C(COC(=O)c1ccc2c(c1Cl)C(=O)c1ccccc1C2=O)NC1CCCCC1 | 24 | 9 | 23 | 22 | 9 | x
CC1(c2ccccc2)NC(=O)N(CC(=O)Nc2ccccc2C(=O)NC2CC2)C1=O (centres undefined) | 10 | x | x | x | -8 | x
O=c1oc(-c2ccc(O)c(O)c2)cc2cccc(O)c12 | x | x | x | x | -1 | x
O=C1SC(SCc2ccccc2)=N/C1=C\c1ccco1 | 23 | 4 | 15 | 0 | 4 | x
CN1C(=O)C2(C(C#N)=C(N)N(c3cc(Cl)cc(Cl)c3)C3=C2C(=O)CCC3)c2ccccc21 (centres undefined) | -1 | 1 | 16 | -1 | 3 | x
O=C(CNC(=O)c1ccc(F)cc1)N/N=C/c1ccc(O)c([N+](=O)[O-])c1 | 15 | 22* | 6 | -15 | 2 | 5
COCc1cc(=O)n2[nH]c(-c3ccsc3-n3c(C)ccc3C)cc2n1 | 48 | 4 | 49 | 1 | 4 | x
Cc1ccc(C(=O)C(C)Sc2nnc(N)s2)cc1 (centres undefined) | -1 | 6 | 10 | -2 | -2 | x
COC(=O)C1=C(C)N(Cc2ccccc2)C(=NCCN2CCOCC2)N[C@H]1CCc1ccccc1 | x | x | x | x | -1 | x
Cc1cc(/C=C2\SC(=S)NC2=O)c(C)n1-c1ccc(O)cc1 | 26 | 56* | x | x | 7 | 8
O=C1NN(c2cccc(Br)c2)C(=O)/C1=C/c1cccs1 | 17 | 17* | x | x | 14 | 23*
CCCC1=NN2C(=N)/C(=C\c3cc(C)n(Cc4ccccc4)c3C)C(=O)N=C2S1 | 34 | -8 | x | x | 4 | x
COc1ccc(C=Nc2cccnc2N)cc1 | 16 | x | x | x | 2 | x
SMILES | UBC9 SUMO inh | p97 inhibitor | Diaph inh CS | G6PDH CS | HKDC1 inhibitor | p97 confirm
S=c1[nH]nc(-c2ccc(Cl)cc2)n1/N=C/C=C/c1ccco1 | x | 16* | x | x | 0 | 7
CCOC(=O)Cc1csc(SCC(=O)Nc2oc(C)c3c(C)n[nH]c(=O)c23)n1 | x | x | x | x | 9 | x
CCc1cccc(NC(=O)C2CCCN(S(=O)(=O)c3c(C)[nH]c(=O)[nH]c3=O)C2)c1 (centres undefined) | -2 | 23* | 7 | 2 | 0 | 9
CC(C)Oc1ccc(S(=O)(=O)N2CCCCC2)cc1NC(=O)C1CCC1 | x | x | x | x | -1 | x
O=S(=O)(NCc1cccnc1)c1cccs1 | 9 | 2 | 18 | 6 | -5 | x
Nc1ccc(N2CCOCC2)c2nonc12 | 99* | 47* | 28 | 47 | 3 | 2
COc1ccc(CCn2c3c(c(=O)[nH]c2=O)C(NC(=O)c2cccs2)(C(F)(F)F)C(=O)N3)cc1OC (centres undefined) | 24 | 27* | 10 | 6 | -9 | 8
CCCC(=O)NC(c1ccc(C(C)C)cc1)c1ccc2cccnc2c1O (centres undefined) | -37 | x | x | x | -27 | x
COc1ccc(NS(=O)(=O)c2ccc(N3CCOCC3)c(NC(=O)c3ccc(F)cc3)c2)cc1 | -2 | 10 | 12 | -19 | 5 | x
CC12CCC(=O)N1C(C(=O)NNC(=O)COc1cccc(C(F)(F)F)c1)CS2 (centres undefined) | x | x | x | x | -7 | x
Cc1cccc(N=C2NC(=O)/C(=C/C=C/c3ccco3)S2)c1 | 40 | 11 | 27 | -22 | 5 | x
O=C(Nc1ccc(Br)c2ccccc12)c1ccc2ccccc2c1O | 15 | 19* | x | x | 23 | 24*
CC1=NN(c2ccc(C)cc2C)C(=O)C1C(c1ccccc1O)C1C(=O)N(c2ccc(C)cc2C)N=C1C (centres undefined) | 41 | 28* | 27 | 10 | -4 | 8
CC(C)(C)C(=O)Nc1sc(-c2ccccc2)cc1C(=O)O | 12 | 18* | x | x | -5 | 3
Nc1c(-c2ccccc2)c(CSc2nc3ccccc3[nH]2)nn1-c1cccc(C(=O)O)c1 | 22 | 16* | 15 | 11 | -3 | 7
CC(C)(C)N1C(=O)Cc2c1nc(N)c1c(N)nc(N3CCCCC3CO)c(C#N)c21 (centres undefined) | 100* | 28* | 56* | 46 | 25 | 36*
CCCc1cc(=O)[nH]c(SCC(=O)Nc2ccc3c(c2)CCC3)n1 | 0 | 15* | -13 | 12 | 0 | 4
O=C1Nc2ccccc2/C1=N\N=C\c1ccc(O)c(O)c1 | 18 | 19* | x | x | 2 | 16*
O=C(O)COCC(=O)N1CCCN(c2nccc(C(F)(F)F)n2)CC1 | -18 | x | x | x | -2 | x
O=C(O)c1cc(-c2c[nH]c3ccccc23)nc2ccc3ccccc3c12 | 24 | 20* | 6 | 7 | -6 | 20*
CCC(CC)c1nnc(NC(=O)C2CC(=O)N(C3CCCC3)C2)s1 (centres undefined) | 2 | x | x | x | 5 | x
O=S(=O)(O)c1ccc2c(c1)C(C(Cl)(Cl)Cl)OC(C(Cl)(Cl)Cl)O2 (centres undefined) | x | x | x | x | -1 | x
N#Cc1c(N2CCN(c3ccc(F)cc3)CC2)nc(N)c2c(N)nc3c(c12)CC(=O)N3C1CC1 | 94 | 13 | 47 | 22 | 10 | x
O=C(COC(=O)c1ccc2c(c1Cl)C(=O)c1ccccc1C2=O)NC1CC1 | 15 | 25* | 25 | 38 | 14 | 22*
COc1cc(OC)c(C2Nc3cccc4cccc(c34)N2)c(OC)c1 | 74 | x | x | x | 18 | x
Cc1c(Br)c(O)c(Br)c2sc(=O)oc12 | 51 | 22* | x | x | 23 | 7
Cc1cccc(NC(=O)C2C(c3ccccc3)C2(Cl)Cl)c1 (centres undefined) | -4 | 19* | 25 | 7 | -4 | 37*
